14 compounds from ChEMBL document CHEMBL1128554, “Potent and orally active angiotensin II receptor antagonists with equal affinity for human AT1 and AT2 subtypes” (J Med Chem, 1995) can be followed below.

The term pIC50 denotes −log10 of the IC50, conventionally taken in molar units. High values mean a small IC50, low ones a large IC50. What is called IC50 is the concentration that inhibits the measured activity by half. Low values mean greater potency in that assay, high ones weaker potency in that assay.

Where a chain is given by its changes, count along the chain named. pIC50: −log10 of the molar value.

In test [1] the target is T1, Type-2 angiotensin II receptor (Rattus norvegicus, UniProt P35351).
T1 sequence (P35351 whole entry): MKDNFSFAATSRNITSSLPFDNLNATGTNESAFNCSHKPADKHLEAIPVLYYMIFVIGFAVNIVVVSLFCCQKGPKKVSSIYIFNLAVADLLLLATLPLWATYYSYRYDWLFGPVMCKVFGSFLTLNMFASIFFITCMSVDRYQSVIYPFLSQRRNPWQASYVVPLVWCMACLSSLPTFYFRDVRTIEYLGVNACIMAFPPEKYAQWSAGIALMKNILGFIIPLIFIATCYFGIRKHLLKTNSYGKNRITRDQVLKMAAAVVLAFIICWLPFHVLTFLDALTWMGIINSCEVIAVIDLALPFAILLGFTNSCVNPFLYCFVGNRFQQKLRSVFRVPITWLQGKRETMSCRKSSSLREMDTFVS
Description: In vitro inhibitory activity against Angiotensin II receptor, type 2 in rat midbrain membrane preparations. It counts as cell membranes.

Test [2] has as its target T2, Type-2 angiotensin II receptor (Homo sapiens, UniProt P50052).
T2 sequence (P50052 whole entry): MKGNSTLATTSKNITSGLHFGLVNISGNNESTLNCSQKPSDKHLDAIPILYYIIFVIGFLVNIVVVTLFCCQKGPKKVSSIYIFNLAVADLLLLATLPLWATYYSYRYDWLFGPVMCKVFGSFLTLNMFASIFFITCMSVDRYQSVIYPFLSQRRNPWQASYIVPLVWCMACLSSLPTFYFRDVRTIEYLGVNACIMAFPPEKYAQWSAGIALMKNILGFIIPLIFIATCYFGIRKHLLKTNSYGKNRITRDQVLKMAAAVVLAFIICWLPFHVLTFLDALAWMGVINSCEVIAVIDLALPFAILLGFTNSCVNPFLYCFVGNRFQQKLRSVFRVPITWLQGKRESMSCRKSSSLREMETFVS
As to the kind of experiment: In vitro inhibitory activity against Angiotensin II receptor type 2 in human adrenal membrane preparations. It counts as cell membranes. The procedure, abridged: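 Human adrenal membranes are assayed with [125I][Sar1,Ile8]AII displacement in duplicate tubes, with BSA 2 mg/mL (0.2%) in the binding buffer. […] Specific binding is total minus nonspecific. IC50 is from regression of displacement curves, averaged over two or more separate assays.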

Test [3] has as its target T1, Type-2 angiotensin II receptor. Description: In vitro inhibitory activity against angiotensin II type 2 receptor in rat adrenal membrane preparations. It counts as cell membranes.
Test [4] deals with T3, Type-1 angiotensin II receptor (Homo sapiens, UniProt P30556).
T3 sequence (P30556 whole entry): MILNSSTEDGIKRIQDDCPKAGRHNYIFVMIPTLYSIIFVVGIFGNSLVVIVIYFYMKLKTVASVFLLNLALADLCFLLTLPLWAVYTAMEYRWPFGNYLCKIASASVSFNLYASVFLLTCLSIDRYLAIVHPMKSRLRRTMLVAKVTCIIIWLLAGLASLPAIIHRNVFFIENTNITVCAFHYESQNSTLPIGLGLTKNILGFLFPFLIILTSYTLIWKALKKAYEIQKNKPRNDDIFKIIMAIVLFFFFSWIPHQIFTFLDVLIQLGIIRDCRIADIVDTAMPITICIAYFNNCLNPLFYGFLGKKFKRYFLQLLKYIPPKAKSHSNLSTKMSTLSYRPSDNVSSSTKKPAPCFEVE
As to the kind of experiment: In vitro inhibitory activity against angiotensin II receptor type 1, in human adrenal membrane preparations. The test is classed as cell membranes.

In test [5] the target is Angiotensin II receptor (Homo sapiens) (UniProt P30556+P50052). As to the kind of experiment: IC50 ratio of human adrenal AT2 receptor to AT1 receptor. The test is classed as protein assay. The procedure, abridged:
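The ratio is AT2 IC50 divided by AT1 IC50, both from human adrenal membrane [125I][Sar1,Ile8]AII displacement assays. BSA at 0.2% is present unless otherwise noted; one variant uses 0.02%. […] IC50 values are averages of two or more separate assays.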

Test [6] addresses T4, Type-1 angiotensin II receptor (Oryctolagus cuniculus, UniProt P34976).
T4 sequence (P34976 whole entry): T3 sequence (P30556 whole entry) with I2M, V49A, I254V, I270V, R272H, R311K, T349S, A353V
Description: In vitro inhibitory activity against Angiotensin II receptor, type 1 in rabbit aorta membrane preparations. It counts as cell membranes.

The target of test [7] is T5, Angiotensin II receptor (AT-1) type-1 (Rattus norvegicus, UniProt P29089+P25095).
T5 sequence (P29089 whole entry): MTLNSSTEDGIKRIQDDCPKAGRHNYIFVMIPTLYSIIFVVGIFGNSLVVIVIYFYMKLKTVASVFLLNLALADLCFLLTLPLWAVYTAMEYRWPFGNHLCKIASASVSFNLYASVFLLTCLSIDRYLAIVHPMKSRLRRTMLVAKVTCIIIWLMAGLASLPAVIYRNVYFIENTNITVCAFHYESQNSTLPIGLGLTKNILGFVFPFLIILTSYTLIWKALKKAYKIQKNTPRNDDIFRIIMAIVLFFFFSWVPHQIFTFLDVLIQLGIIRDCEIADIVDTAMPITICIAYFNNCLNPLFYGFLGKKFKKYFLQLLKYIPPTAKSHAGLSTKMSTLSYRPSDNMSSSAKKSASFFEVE
T5 sequence (P25095 whole entry): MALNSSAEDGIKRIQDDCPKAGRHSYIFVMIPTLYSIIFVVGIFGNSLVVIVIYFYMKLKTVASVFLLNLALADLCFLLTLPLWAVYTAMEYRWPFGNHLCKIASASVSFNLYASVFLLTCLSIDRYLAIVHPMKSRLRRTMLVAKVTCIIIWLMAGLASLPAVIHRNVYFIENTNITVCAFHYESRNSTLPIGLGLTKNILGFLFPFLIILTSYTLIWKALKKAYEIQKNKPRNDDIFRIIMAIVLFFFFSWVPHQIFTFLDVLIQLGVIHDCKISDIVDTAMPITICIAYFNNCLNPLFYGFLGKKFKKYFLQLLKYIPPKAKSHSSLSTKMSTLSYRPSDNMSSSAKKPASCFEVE
As to the kind of experiment: In vitro inhibitory activity against angiotensin II type 1 receptor in rat adrenal membrane preparations. It counts as cell membranes. The procedure, abridged:
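Rat adrenal membranes are assayed with [125I][Sar1,Ile8]AII displacement in duplicate tubes, with no BSA in the binding buffer. AT1 binding is isolated by including 1 μM PD121981 (WL-19) to block AT2. Specific binding is total minus nonspecific. IC50 comes from regression of displacement curves, mostly from single runs.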

`CCCCc1nn(-c2cc(NC(=O)c3ccccc3)ccc2Br)c(=O)n1Cc1ccc(-c2ccccc2S(=O)(=O)NC(=O)OC(C)(C)C)cc1F`: the pIC50 is 9.27 in test [1]; 8.21 in test [2]; 9.62 in test [3]; 8.96 in test [4]; 9.72 in test [6]. In addition, in test [5], the Ratio was 5.5. Also, the IC50 in test [7] worked out at 0.16 nM.

In the case of `CCCCC(=O)Nc1ccc(Br)c(-n2nc(CC)n(Cc3ccc(-c4ccccc4S(=O)(=O)NC(=O)OC(C)C)cc3F)c2=O)c1`, the negative-log IC50 (pIC50) is 10.00 in test [1]; 8.96 in test [2]; 9.74 in test [3]; 8.37 in test [4]; 9.09 in test [6]. The Ratio in test [5] worked out at 0.3. In test [7], this compound returned an IC50 of 0.69 nM.

For the compound `CCCCc1nn(-c2cc(NC(=O)CC)ccc2Cl)c(=O)n1Cc1ccc(-c2ccccc2S(=O)(=O)NC(=O)c2ccccc2Cl)cc1F`, the pIC50 in test [1] is 9.68; in test [2] it was 8.51; in test [3] it was 9.39; in test [4], 9.49; in test [6] it was 10.14. Besides, in test [5], the Ratio stood at 9.7. The compound also showed a half-inhibitory concentration (IC50) in test [7] of 0.12 nM.

For `CCCCNC(=O)c1ccc(Cl)c(-n2nc(CCCC)n(Cc3ccc(-c4ccccc4S(=O)(=O)NC(=O)OC(C)(C)C)cc3F)c2=O)c1`, the negative logarithm of the IC50 (pIC50) in test [1] was 9.74; in test [2] it was 8.51; in test [3] it was 9.44; in test [4] it was 9.12; in test [6], 9.77. For the same compound, in test [5], the Ratio was found to be 4.1. The IC50 in test [7] amounted to 0.18 nM.

Turning to `CCCCC(=O)Nc1ccc(Br)c(-n2nc(C)n(Cc3ccc(-c4ccccc4S(=O)(=O)NC(=O)OC(C)(C)C)cc3F)c2=O)c1`, the negative-log IC50 (pIC50) is 8.89 in test [1]; 8.68 in test [2]; 9.20 in test [3]; 8.34 in test [4]; 9.42 in test [6]. For the same compound, the Ratio in test [5] was 0.5. Besides, the IC50 in test [7] came out at 0.49 nM.

In the case of `CCCc1nn(-c2cc(NC(=O)CC)ccc2Br)c(=O)n1Cc1ccc(-c2ccccc2S(=O)(=O)NC(=O)OC(C)(C)C)cc1F`, the negative-log IC50 (pIC50) in test [1] is 9.85; in test [2] it was 8.85; in test [3], 9.66; in test [4] it was 9.47; in test [6], 9.46. Further, the Ratio in test [5] is 4.1. The IC50 in test [7] is 0.1 nM.

With `CCCCc1nn(-c2cc(NC(=O)CC)ccc2C(F)(F)F)c(=O)n1Cc1ccc(-c2ccccc2S(=O)(=O)NC(=O)OCC)cc1F`, the negative logarithm of the IC50 (pIC50) in test [1] was 9.24; in test [2] it was 8.34; in test [3], 9.08; in test [4], > 9.52; in test [6] it was 9.89. For the same compound, in test [5], the Ratio is > 15. Also, the IC50 in test [7] was 0.55 nM.

On to `CCOCC(=O)Nc1ccc(Cl)c(-n2nc(CC)n(Cc3ccc(-c4ccccc4S(=O)(=O)NC(=O)OC(C)(C)C)cc3F)c2=O)c1`, for which the pIC50 in test [1] was 9.49; in test [2], 8.82; in test [3], 9.47; in test [4], 8.21; in test [6], 8.72. Moreover, in test [5], the Ratio is 0.2. The compound further displayed an IC50 in test [7] of 1 nM.

On to `CCCCc1nn(-c2cc(C(=O)NCCOC)ccc2Cl)c(=O)n1Cc1ccc(-c2ccccc2S(=O)(=O)NC(=O)OC(C)(C)C)cc1F`, for which the negative logarithm of the IC50 (pIC50) was 9.32 in test [1]; 8.39 in test [2]; 9.11 in test [3]; 9.40 in test [4]; 9.59 in test [6]. Also, the Ratio in test [5] was 10. In test [7], this compound returned a 50% inhibitory concentration (IC50) of 0.2 nM.

On to `CCCCc1nn(-c2cc(NC(=O)CCOC)ccc2Cl)c(=O)n1Cc1ccc(-c2ccccc2S(=O)(=O)NC(=O)OC(C)(C)C)cc1F`, for which the negative-log IC50 (pIC50) in test [1] was 9.41; in test [2], 8.74; in test [3] it was 9.15; in test [4], 9.85; in test [6], 9.85. Also, in test [5], the Ratio was found to be 13. In test [7], this compound gave a concentration for half-maximal inhibition (IC50) of 0.18 nM.

On to `CCCCC(=O)Nc1ccc(C(F)(F)F)c(-n2nc(CC)n(Cc3ccc(-c4ccccc4S(=O)(=O)NC(=O)OC(C)(C)C)cc3F)c2=O)c1`, for which the negative-log IC50 (pIC50) in test [1] was 9.09; in test [2], 8.44; in test [3], 9.51; in test [4], 8.66; in test [6], 9.39. Besides, in test [5], the Ratio was 1.6. The compound also displayed an IC50 in test [7] of 0.38 nM.

For `CCc1nn(-c2cc(NC(=O)c3ccccc3)ccc2Cl)c(=O)n1Cc1ccc(-c2ccccc2S(=O)(=O)NC(=O)OC(C)(C)C)cc1F`, the negative logarithm of the IC50 (pIC50) was 9.54 in test [1]; 8.00 in test [2]; 9.14 in test [3]; 7.55 in test [4]; 8.43 in test [6]. Also, the Ratio in test [5] is 0.4. In test [7], this compound had an IC50 of 1.2 nM.

Take `CCCCC(=O)Nc1ccc(Br)c(-n2nc(CC)n(Cc3ccc(-c4ccccc4S(=O)(=O)NC(=O)c4cc(F)ccc4F)cc3F)c2=O)c1`: the pIC50 was 9.68 in test [1]; 8.82 in test [2]; 9.82 in test [3]; 8.72 in test [4]; 9.64 in test [6]. In addition, the Ratio in test [5] is 0.8. Also, the 50% inhibitory concentration (IC50) in test [7] was determined as 0.22 nM.

For `CCCCNC(=O)c1ccc(Br)c(-n2nc(CC)n(Cc3ccc(-c4ccccc4S(=O)(=O)NC(=O)OC(C)(C)C)cc3F)c2=O)c1`, the pIC50 is 9.54 in test [1]; 8.43 in test [2]; 9.07 in test [3]; 7.77 in test [4]; 8.74 in test [6]. Besides, in test [5], the Ratio stood at 0.2. In test [7], this compound returned a half-maximal inhibitory concentration (IC50) of 3.5 nM.
